Screening data as filed in PubChem BioAssay.
CHRM5 antagonist – human M5 muscarinic receptor antagonists, primary screen, CHO cells, Fluo-8 calcium fluorescence. 0.59% of 360,000 active. Muscarinic acetylcholine receptor M5 (Homo sapiens), P08912. CHO-hM5 cells, ACh EC80. inhibition, % at 3 µM;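 active = inhibition above a per-plate cutoff, the mean of that plate's test compounds plus 3 SD, cut at about 27% in these data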
Target sequence (P08912 whole entry, looked up): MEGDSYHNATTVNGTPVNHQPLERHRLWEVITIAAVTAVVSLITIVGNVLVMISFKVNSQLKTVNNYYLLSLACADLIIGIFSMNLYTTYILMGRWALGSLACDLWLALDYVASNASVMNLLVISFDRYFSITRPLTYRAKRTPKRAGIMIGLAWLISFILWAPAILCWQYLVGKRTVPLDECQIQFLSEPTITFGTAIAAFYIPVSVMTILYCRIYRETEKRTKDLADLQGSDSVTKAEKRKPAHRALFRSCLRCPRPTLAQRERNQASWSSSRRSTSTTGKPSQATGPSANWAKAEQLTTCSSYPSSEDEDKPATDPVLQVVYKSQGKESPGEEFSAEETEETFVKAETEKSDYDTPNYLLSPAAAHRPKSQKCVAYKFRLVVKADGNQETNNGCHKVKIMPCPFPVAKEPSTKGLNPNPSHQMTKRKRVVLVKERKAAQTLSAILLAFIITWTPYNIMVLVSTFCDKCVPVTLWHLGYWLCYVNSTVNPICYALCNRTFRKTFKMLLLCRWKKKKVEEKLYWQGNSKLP
CHRM4 antagonist – human M4 muscarinic receptor antagonists, primary screen, CHO cells, Fluo-8 calcium fluorescence | AID 624125, 2012 | inhibition, % at 3 µM | 0.73% of 360,000 active | CHO-hM4 cells, ACh EC80 | Muscarinic acetylcholine receptor M4 (Homo sapiens), P08173;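 active = inhibition above its plate's cutoff, the mean inhibition of sample wells plus 3 SD, cut at about 27% in these data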
M4 ag – human M4 muscarinic receptor agonists, primary screen, CHO-K1 cells, Fluo-8 calcium fluorescence | Muscarinic acetylcholine receptor M4 (Homo sapiens), P08173 | CHO-K1 hM4/Gqi5; vehicle 0%, full acetylcholine response 100% | activation, % at 3 µM | 0.14% of 360,000 active | AID 624127, 2012;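 active = activation above the run mean over all test wells plus 3 SD, cut at about 32% in these data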;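 note: peak over basal fluorescence ratio per well then scaled between controls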
M5 ag – human M5 muscarinic receptor agonists, primary screen, CHO-K1 cells, Fluo-8 calcium fluorescence | Muscarinic acetylcholine receptor M5 (Homo sapiens), P08912 | CHO-K1 hM5 cells; 0% DMSO wells, 100% maximal acetylcholine response | activation, % at 3 µM | 0.19% of 360,000 active;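 active = activation above the run's mean over test compounds plus 3 SD, cut at about 23% in these data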;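 note: signal is peak over basal fluorescence ratio across the kinetic read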
CHRM5 PAM – human M5 muscarinic receptor positive allosteric modulators, primary screen, CHO-K1 cells, Fluo-8 calcium fluorescence; CHO-K1 hM5, ACh EC20 PAM; 0% = ACh EC20, 100% = ACh EC100; activation, % at 3 µM; 0.3% of 360,000 active; AID 624038, 2012;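 active = activation above the run cutoff, the mean activation of all test compounds plus 3 SD, cut at about 18% in these data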
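Measured by: Fluo-8 calcium fluorescence; material: human M5 receptor in CHO-K1 cells; schedule: Post-acetylcholine fluorescence recording 140 s; benchmarks: low control EC20 acetylcholine (0%), high control EC100 acetylcholine (100%); read-out: Max/basal fluorescence ratio as % of EC20–EC100 ACh window; compound: single dose, 3 µM nominal final test concentration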
CHRM4 PAM – human M4 muscarinic receptor positive allosteric modulators, primary screen, CHO-K1 cells, Fluo-8 calcium fluorescence. Muscarinic acetylcholine receptor M4 (Homo sapiens), P08173. CHO-K1 hM4/Gqi5, ACh EC20; 0% = ACh EC20, 100% = maximal ACh. AID 624126, 2012. 0.4% of 360,000 active. activation, % at 3 µM;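 active = activation above its plate's cutoff, the mean activation of sample wells plus 3 SD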
Large screens that a line does not name were inactive. The list is not random: actives were taken first. Their share in the collection is about 1.9%.

Cc1c(CNC(=O)C2CCC(=O)N(CCc3ccccc3)C2)cnn1C (stereo not drawn)	CHRM4 PAM 21
O=C1N=c2ccccc2=C1c1sc(=S)n(Cc2ccccc2Cl)c1O	none
COc1ccc(C(C(=O)NC2CCCC2)N(Cc2cccnc2)C(=O)Cc2cccs2)c(OC)c1 (stereo not drawn)	none
CCc1ccc(N=C2NC(=O)/C(=C/c3cc(OC)c(O)c(OC)c3)S2)cc1	M5 ag 23.8
Cc1ccc(N(CC(=O)NC2CC3CCC2C3)S(C)(=O)=O)cc1C (stereo not drawn)	CHRM4 PAM 27.5
CCOC(=O)c1nn(-c2ccc(F)cc2)c(=O)cc1OCC(=O)Nc1cccc(C)c1	CHRM4 PAM 24
Cc1cc(C)nc(NS(=O)(=O)c2ccc(NC(=O)c3cccc(N4C(=O)CCC4=O)c3)cc2)n1	CHRM4 PAM 24.5
COc1cc2nc(N3CCN(C(=O)C4COc5ccccc5O4)CC3)nc(N)c2cc1OC (stereo not drawn)	CHRM4 antagonist 29
Cc1oc(-c2ccccc2)cc1C(=O)Nc1cccc(C(=O)O)c1	CHRM4 PAM 42.7
CCOc1ccc(NC(=O)CN2C(=O)NC(C)(c3ccc(OC(F)F)cc3)C2=O)cc1 (stereo not drawn)	M4 ag 51
CN1CCN(NC(=S)Nc2ccc(OC(F)F)cc2)CC1	none
CCN(CC)S(=O)(=O)c1cccc(-n2c(O)c(C=Nc3ccccc3C(=O)O)c3ccccc3c2=O)c1	none
CCn1cc(C(=O)N[C@H](C(=O)O)C(C)C)c(=O)c2cc3c(cc21)OCO3	none
S=c1[nH]ncn2c1cc1oc3ccccc3c12	none
COc1cccc(CNC(=O)C2CCN(S(=O)(=O)N3CCC(C)CC3)CC2)c1	none
N#C/C(=C/c1ccc(N2CCOCC2)o1)c1ccc(Br)cc1	CHRM4 antagonist 36
O=C(Nc1ccc(F)c(Cl)c1)C1CCCN(C2=NS(=O)(=O)c3ccccc32)C1 (stereo not drawn)	CHRM4 PAM 24
Cc1cccc(NC(=O)/C(C#N)=C\c2cn(CC(=O)O)c3ccccc23)c1	CHRM5 antagonist 28
COc1ccccc1CNC(=O)Nc1nc(C(N)Cc2ccc(Cl)cc2)cs1 (stereo not drawn)	CHRM4 antagonist 27
CC(=NO)c1ccc2c(c1)Cc1cc([N+](=O)[O-])ccc1-2	none
CCOC(=O)C1(Cc2cccc(OC)c2)CCCN(CCO)C1 (stereo not drawn)	none
CN(Cc1cccnc1)C(=O)c1cc(COc2ccc3c(c2)CCCC3)on1	CHRM5 antagonist 33
CC(Sc1nc(N)cc(=O)[nH]1)C(=O)N1CCOCC1 (stereo not drawn)	none
COc1ccc(C(=O)c2ccc(Br)cc2)c2ccccc12	none
CCCNC(=O)N1c2ccccc2Sc2ccccc21	none
Cc1cc(-n2[nH]c(C)c(C)c2=O)nc(-c2ccccc2O)n1	CHRM5 antagonist 42, CHRM5 PAM 37
CCc1noc(C)c1C(=O)N1CCCSC1=Nc1ccccc1Cl	none
CC(C)C[C@H](NC(=O)c1nc[nH]c1C(=O)NCc1ccccc1)C(=O)OCc1ccccc1	none
Cc1occc1C(=O)N=Nc1c(O)n(C)c2ccccc12	CHRM4 PAM 29
O=C(COC(=O)C1CCN(c2ccc(C(F)(F)F)cn2)CC1)NCc1ccccc1	none
Cc1cccc(C)c1-n1cccc1/C=C1/C(=N)N2C(=NC1=O)SN=C2S(C)(=O)=O	none
CCOC(=O)C1(C)CCN1C(=O)c1cccc(C#N)c1 (stereo not drawn)	none
COc1ccc(-c2noc(COC(=O)c3ccco3)n2)cc1OC	none
CCOC(=O)Cn1nc(C)n(-c2ccc(C(C)(C)C)cc2)c1=O	CHRM5 PAM 21
Cc1ccc(C)c(Nc2nn3c(=O)c4ccc(C(=O)NCc5cccnc5)cc4nc3s2)c1	CHRM4 antagonist 31
C=C1CC2(OC1=O)c1ccccc1CCc1ccccc12	CHRM4 antagonist 48
O=C(CCSC1=NCCCN1)c1ccc(F)cc1	none
CCCC1=NN2C(=N)/C(=C\c3cc(C)n(Cc4ccccc4)c3C)C(=O)N=C2S1	M4 ag 42.2, M5 ag 36.1
CCn1c(N)c(C(=O)Nc2ccccc2C(=O)OC)sc1=S	CHRM4 PAM 37.1
CC(=O)Nc1ccc(S(=O)(=O)Nc2cccc3cccnc23)cc1	none
O=C(CSc1nnc(NC(=O)c2ccco2)s1)Nc1ccccc1F	CHRM4 PAM 25
COc1cc(NC(=O)C2=C(N3CCOCC3)/C(=C\c3ccc(N(C)C)cc3)CCC2)cc(OC)c1OC	CHRM4 PAM 21.4
CN(C)CCCNC(=O)N1c2ccccc2Sc2ccccc21	CHRM5 antagonist 100, CHRM4 antagonist 97
O=C(CN1CCOCC1)Nc1ccccc1-c1ccccc1	none
CCN(CC)CCCN(C(=O)c1ccccc1C)c1nc(-c2ccc(OC)cc2)cs1	none
COc1ccc(-c2cn3cccnc3n2)cc1F	CHRM5 PAM 18
CCOc1cc(/C=C/C(=O)c2ccc(OC)c(CN3CCOCC3)c2)cc(Br)c1O	M4 ag 33
Cc1c(-c2ccccc2)[n+](=O)c(-c2ccc(Br)cc2)c(C)n1[O-]	none
Cc1ccccc1-c1nc(NCCN(C)C)nc2ccsc12	CHRM5 antagonist 56.2, CHRM4 antagonist 55.6
COc1ccccc1C(CNC(=O)C(C)(C)Oc1ccc(Cl)cc1)N1CCCC1 (stereo not drawn)	CHRM5 antagonist 71.8
COc1ccc(C(CNC(=O)c2oc3c(Cl)cccc3c2C)N2CCCC2)cc1 (stereo not drawn)	none
CCOC(=O)C1=C(COC(=O)COc2ccc(C#N)cc2)NC(=O)NC1C (stereo not drawn)	none
